# Reference: ChEMBL document CHEMBL1143528, “Kinesin spindle protein (KSP) inhibitors. Part 1: The discovery of 3,5-diaryl-4,5-dihydropyrazoles as potent and selective inhibitors of the mitotic kinesin KSP” (Bioorg Med Chem Lett, 2005)
# Target: T1, Caspase-3 (Homo sapiens, UniProt P42574)
# T1 sequence (P42574 whole entry): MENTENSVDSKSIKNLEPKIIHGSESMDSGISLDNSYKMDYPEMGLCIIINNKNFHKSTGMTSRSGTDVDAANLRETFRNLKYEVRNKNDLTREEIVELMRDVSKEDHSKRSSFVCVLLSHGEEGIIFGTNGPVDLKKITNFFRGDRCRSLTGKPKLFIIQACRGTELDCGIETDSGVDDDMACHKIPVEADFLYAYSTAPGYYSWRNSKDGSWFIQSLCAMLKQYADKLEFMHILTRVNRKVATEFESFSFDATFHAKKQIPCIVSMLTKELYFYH
# Test: Inhibitory concentration towards caspase-3 induction in human A2780 ovarian carcinoma cells
# Format: functional, cell-based
# How it was run: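 A2780 human ovarian carcinoma cells were treated with compound. Caspase-3 activation, used as an apoptosis marker, was then measured in cell lysates with a fluorescent kit that reads release of the AFC fluorophore from DEVD-AFC substrate. The value is a concentration giving 50% of caspase-3 induction.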
row,Compound,IC50
1,CC(=O)N1N=C(c2cc(F)ccc2F)C[C@H]1c1cccc(O)c1,0.015 µM

# Target: T2, Kinesin-like protein KIF11 (Homo sapiens, UniProt P52732)
# T2 sequence (P52732 whole entry): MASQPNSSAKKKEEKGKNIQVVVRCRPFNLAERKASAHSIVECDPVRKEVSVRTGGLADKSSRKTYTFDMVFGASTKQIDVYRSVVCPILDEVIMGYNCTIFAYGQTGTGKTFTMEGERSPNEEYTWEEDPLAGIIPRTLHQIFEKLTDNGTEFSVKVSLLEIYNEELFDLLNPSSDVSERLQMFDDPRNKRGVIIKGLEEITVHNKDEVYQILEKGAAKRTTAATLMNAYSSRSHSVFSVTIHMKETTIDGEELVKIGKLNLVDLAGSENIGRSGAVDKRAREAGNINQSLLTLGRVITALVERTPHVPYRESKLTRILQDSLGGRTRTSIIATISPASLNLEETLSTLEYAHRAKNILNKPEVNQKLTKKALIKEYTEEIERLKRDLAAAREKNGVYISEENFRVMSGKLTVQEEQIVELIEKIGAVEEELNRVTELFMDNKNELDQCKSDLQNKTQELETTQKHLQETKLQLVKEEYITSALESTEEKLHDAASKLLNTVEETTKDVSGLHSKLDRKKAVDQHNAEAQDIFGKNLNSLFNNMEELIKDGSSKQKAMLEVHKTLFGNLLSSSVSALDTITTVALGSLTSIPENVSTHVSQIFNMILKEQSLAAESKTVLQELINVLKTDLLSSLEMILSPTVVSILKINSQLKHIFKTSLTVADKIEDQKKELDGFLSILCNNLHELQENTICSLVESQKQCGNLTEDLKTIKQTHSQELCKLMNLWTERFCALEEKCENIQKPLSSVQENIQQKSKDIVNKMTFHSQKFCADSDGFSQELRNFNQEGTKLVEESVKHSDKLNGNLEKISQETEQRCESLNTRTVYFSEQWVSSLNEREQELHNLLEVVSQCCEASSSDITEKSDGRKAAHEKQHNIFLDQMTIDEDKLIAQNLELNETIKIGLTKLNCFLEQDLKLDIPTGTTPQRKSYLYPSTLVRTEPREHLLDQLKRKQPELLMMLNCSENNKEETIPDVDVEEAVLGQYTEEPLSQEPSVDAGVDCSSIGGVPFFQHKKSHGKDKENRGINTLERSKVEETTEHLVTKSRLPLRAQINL
# Test: In vitro inhibitory concentration towards kinesin spindle protein activity of ATP hydrolysis in the presence of microtubules measured by ATPase assay (n=3)
row,Compound,IC50
1,CC(=O)N1N=C(c2c(F)cccc2F)CC1c1ccccc1 (configuration not stated),10.9 µM
2,CC(=O)N1N=C(c2ccccc2)CC1c1ccccc1 (configuration not stated),> 50 µM
3,CNC(=O)N1N=C(c2cc(F)ccc2F)CC1c1ccccc1 (configuration not stated),3.1 µM
4,CC(=O)N1N=C(c2ccccc2C)CC1c1ccccc1 (configuration not stated),46.2 µM
5,CC(C)C(=O)N1N=C(c2ccccc2Cl)CC1c1cccc(O)c1 (configuration not stated),1.1 µM
6,CC(=S)N1N=C(c2cc(F)ccc2F)CC1c1ccccc1 (configuration not stated),0.25 µM
7,CC(=O)N1N=C(c2cc(F)ccc2F)C[C@H]1c1cccc(O)c1,0.026 µM
8,CC(=O)N1N=C(c2cc(F)ccc2F)CC1c1cccs1 (configuration not stated),1.8 µM
9,CC(=O)N1N=C(c2ccccc2F)CC1c1ccccc1 (configuration not stated),3.6 µM
10,O=C(c1ccccc1)N1N=C(c2ccccc2Cl)CC1c1cccc(O)c1 (configuration not stated),13.5 µM
11,CC(=O)N1N=C(c2ccccc2Cl)CC1c1ccccc1 (configuration not stated),3.6 µM
12,CC(=O)N1N=C(c2ccc(Cl)cc2)CC1c1ccccc1 (configuration not stated),> 50 µM
13,CC(=O)N1N=C(c2cc(F)ccc2F)CC1c1cccc(O)c1 (configuration not stated),0.051 µM
14,CN(C)C(=O)N1N=C(c2cc(F)ccc2F)CC1c1ccccc1 (configuration not stated),0.084 µM
15,CC(=O)N1N=C(c2ccccc2Cl)CC1c1cccc(O)c1 (configuration not stated),0.45 µM
16,CN1N=C(c2ccccc2Cl)CC1c1cccc(O)c1 (configuration not stated),> 50 µM

row,Compound,IC50
1,CC(=O)N1N=C(c2cc(F)ccc2F)CC1c1ccccc1 (configuration not stated),0.094 µM
2,COC(=O)N1N=C(c2ccccc2Cl)CC1c1cccc(O)c1 (configuration not stated),> 50 µM
3,CS(=O)(=O)N1N=C(c2cc(F)ccc2F)CC1c1ccccc1 (configuration not stated),1.8 µM
4,CCC(=O)N1N=C(c2ccccc2Cl)CC1c1cccc(O)c1 (configuration not stated),1.2 µM
5,NCCCC(=O)N1N=C(c2ccccc2Cl)CC1c1cccc(O)c1 (configuration not stated),6 µM
6,CC(=O)N1N=C(c2ccc(Cl)cc2Cl)CC1c1ccccc1 (configuration not stated),37.6 µM
7,CC(=O)N1N=C(c2ccccc2Br)CC1c1ccccc1 (configuration not stated),23.3 µM
8,CC(C)(C)C(=O)N1N=C(c2ccccc2Cl)CC1c1cccc(O)c1 (configuration not stated),0.46 µM
9,CC(=O)N1N=C(c2cccc(Cl)c2)CC1c1ccccc1 (configuration not stated),9.8 µM
10,CC(=O)N1N=C(c2ccccc2)CC1c1cccc(O)c1 (configuration not stated),6.9 µM
11,CC(=O)N1N=C(c2cccc(F)c2F)CC1c1ccccc1 (configuration not stated),12.7 µM
12,COc1ccccc1C1=NN(C(C)=O)C(c2ccccc2)C1 (configuration not stated),> 50 µM
13,CC(=O)N1N=C(c2cc(F)cc(F)c2)CC1c1ccccc1 (configuration not stated),> 5 µM
14,CC(=O)N1N=C(c2ccccc2C(F)(F)F)CC1c1ccccc1 (configuration not stated),> 50 µM
15,CCOC(=O)C1=C(C)NC(=S)N[C@H]1c1cccc(O)c1 [S-MENASTROL],10 µM
